Measured values as given in ChEMBL document CHEMBL4043069, “Streptenols F-I Isolated from the Marine-Derived Streptomyces misionensis BAT-10-03-023” (2017).

How the values were obtained:
Assay type in all cases: functional
HT-29 = test: Cytotoxicity against human HT-29 cells assessed as inhibition of cell growth
Outline: (§1)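 Human tumour lines were used: A-549 lung carcinoma, MDA-MB-231 breast adenocarcinoma, HT-29 colorectal carcinoma and PSN1 pancreatic adenocarcinoma. The compounds were tested across doses. GI50, the concentration giving 50% growth inhibition, was derived from dose-response data by a literature procedure. Survival was estimated with the National Cancer Institute algorithm, and three dose-response parameters were calculated.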

PSN1 = test: Cytotoxicity against human PSN1 cells assessed as inhibition of cell growth; outline: as §1
MDA-MB-231 = test: Cytotoxicity against human MDA-MB-231 cells assessed as inhibition of cell growth; outline: as §1
A549 = test: Cytotoxicity against human A549 cells assessed as inhibition of cell growth; outline: as §1

C/C=C/CCC(=O)C[C@@H](O)CCO
GI50 (HT-29): 54 µM | GI50 (PSN1): 54 µM | GI50 (MDA-MB-231): 54 µM | GI50 (A549): 54 µM

C/C=C/C=C/C(=O)C[C@H](CCO)OC
GI50 (HT-29): 49 µM | GI50 (PSN1): 50 µM | GI50 (MDA-MB-231): 30 µM | GI50 (A549): 50 µM

C/C=C/C=C/C(=O)CC(CCO)OCC[C@H](O)CC(=O)/C=C/C=C/C (some centres undefined)
GI50 (HT-29): 29 µM | GI50 (PSN1): 29 µM | GI50 (MDA-MB-231): 29 µM | GI50 (A549): 29 µM

C/C=C/C=C/C(=O)C[C@@H](O)CCO
GI50 (HT-29): 54 µM | GI50 (PSN1): 54 µM | GI50 (MDA-MB-231): 54 µM | GI50 (A549): 54 µM

C/C=C/CCC(=O)C[C@@H](O)CCO[C@]1(CC/C=C/C)C[C@@H](O)CCO1
GI50 (HT-29): 28 µM | GI50 (PSN1): 28 µM | GI50 (MDA-MB-231): 28 µM | GI50 (A549): 28 µM

C/C=C/C=C/C(=O)CC(CCO)OCC[C@H](O)CC(=O)CC/C=C/C (some centres undefined)
GI50 (HT-29): 28 µM | GI50 (PSN1): 28 µM | GI50 (MDA-MB-231): 28 µM | GI50 (A549): 28 µM
